Consider 1 compound from ChEMBL document CHEMBL4043093, “2-Oxo-3, 4-dihydropyrimido[4, 5-d]pyrimidinyl derivatives as new irreversible pan fibroblast growth factor receptor (FGFR) inhibitors” (Eur J Med Chem, 2017).

For experiment [1], the target named is Serine/threonine-protein kinase PAK 2 (Homo sapiens) (UniProt Q13177). As to the kind of experiment: Inhibition of wild-type human partial length PAK2 (P151 to R525 residues) expressed in Escherichia coli BL21 assessed as residual activity at 1000 nM after 30 mins by Kinomescan method relative to control.
The target of experiment [2] is Casein kinase II subunit alpha (Homo sapiens) (UniProt P68400). As to the kind of experiment: Inhibition of wild-type human full length CSNK2A1 (M1 to Q391 residues) expressed in HEK293 cells assessed as residual activity at 1000 nM after 30 mins by Kinomescan method relative to control. It is filed as cell-based. The gist of the method:
(§1)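 Single-point screen at a fixed 1 µM, run within a 456-kinase DiscoveRx KINOMEscan panel. Each kinase's read-out is Percent Control, i.e. signal relative to a control without compound. Hits were scored by a Percent Control < 35 cut-off, and an S(35) selectivity score was calculated across the non-mutant kinases.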

Experiment [3] deals with Ribosomal protein S6 kinase alpha-5 (Homo sapiens) (UniProt O75582). As to the kind of experiment: Inhibition of wild-type human partial length N-terminal RPS6KA5 kinase domain 1 expressed in Escherichia coli BL21 assessed as residual activity at 1000 nM after 30 mins by Kinomescan method relative to control.
Chain of Ribosomal protein S6 kinase alpha-5 (Homo sapiens) (O75582 whole entry, looked up, the tested form may be a part): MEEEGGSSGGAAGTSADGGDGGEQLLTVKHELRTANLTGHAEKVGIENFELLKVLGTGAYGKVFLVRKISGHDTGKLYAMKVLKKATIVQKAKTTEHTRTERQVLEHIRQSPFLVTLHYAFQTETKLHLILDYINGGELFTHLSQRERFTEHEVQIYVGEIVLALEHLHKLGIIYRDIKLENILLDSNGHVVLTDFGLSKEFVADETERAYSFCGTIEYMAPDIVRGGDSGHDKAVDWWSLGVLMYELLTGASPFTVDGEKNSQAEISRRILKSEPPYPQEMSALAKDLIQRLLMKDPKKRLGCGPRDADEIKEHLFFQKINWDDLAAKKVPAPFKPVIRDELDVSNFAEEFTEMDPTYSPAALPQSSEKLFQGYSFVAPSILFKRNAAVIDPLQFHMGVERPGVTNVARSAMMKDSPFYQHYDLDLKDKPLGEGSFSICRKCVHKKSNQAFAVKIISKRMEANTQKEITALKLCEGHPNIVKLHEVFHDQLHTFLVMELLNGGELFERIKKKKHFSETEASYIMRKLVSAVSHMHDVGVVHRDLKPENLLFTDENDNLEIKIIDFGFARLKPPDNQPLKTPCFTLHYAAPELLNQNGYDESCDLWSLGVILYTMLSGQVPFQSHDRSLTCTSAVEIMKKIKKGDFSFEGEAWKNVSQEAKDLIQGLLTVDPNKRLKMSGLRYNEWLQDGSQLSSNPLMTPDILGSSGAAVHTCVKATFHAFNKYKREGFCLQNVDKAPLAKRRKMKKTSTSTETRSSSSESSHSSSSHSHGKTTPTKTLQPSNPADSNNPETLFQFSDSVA
Experiment [4] addresses Citron Rho-interacting kinase (Homo sapiens) (UniProt O14578). As to the kind of experiment: Inhibition of wild-type human partial length CIT (M68 to E432 residues) expressed in Escherichia coli BL21 assessed as residual activity at 1000 nM after 30 mins by Kinomescan method relative to control.
The test system of experiment [5] is Epidermal growth factor receptor (Homo sapiens), P00533 [UNDEFINED MUTATION]. Description: Inhibition of human partial length EGFR E746-A750del mutant expressed in Escherichia coli BL21 assessed as residual activity at 1000 nM after 30 mins by Kinomescan method relative to control. The gist of the method: (§2)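 KINOMEscan binding panel of 456 kinases, with the test compound at a single concentration of 1 µM. Read-out is Percent Control.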

In experiment [6] the test system is Tyrosine-protein kinase ABL1 (Homo sapiens), P00519 [E255K]. Description: Inhibition of human phosphorylated ABL1 E255K mutant (S229 to K512 residues) expressed in HEK293 cells assessed as residual activity at 1000 nM after 30 mins by Kinomescan method relative to control. Type of experiment: cell-based. The procedure, abridged:
as §1

In experiment [7] the target is BMP-2-inducible protein kinase (Homo sapiens) (UniProt Q9NSY1). Description: Inhibition of wild-type human partial length BIKE (S34 to N329 residues) expressed in Escherichia coli BL21 assessed as residual activity at 1000 nM after 30 mins by Kinomescan method relative to control.
Chain of BMP-2-inducible protein kinase (Homo sapiens) (Q9NSY1 whole entry, looked up, the tested form may be a part): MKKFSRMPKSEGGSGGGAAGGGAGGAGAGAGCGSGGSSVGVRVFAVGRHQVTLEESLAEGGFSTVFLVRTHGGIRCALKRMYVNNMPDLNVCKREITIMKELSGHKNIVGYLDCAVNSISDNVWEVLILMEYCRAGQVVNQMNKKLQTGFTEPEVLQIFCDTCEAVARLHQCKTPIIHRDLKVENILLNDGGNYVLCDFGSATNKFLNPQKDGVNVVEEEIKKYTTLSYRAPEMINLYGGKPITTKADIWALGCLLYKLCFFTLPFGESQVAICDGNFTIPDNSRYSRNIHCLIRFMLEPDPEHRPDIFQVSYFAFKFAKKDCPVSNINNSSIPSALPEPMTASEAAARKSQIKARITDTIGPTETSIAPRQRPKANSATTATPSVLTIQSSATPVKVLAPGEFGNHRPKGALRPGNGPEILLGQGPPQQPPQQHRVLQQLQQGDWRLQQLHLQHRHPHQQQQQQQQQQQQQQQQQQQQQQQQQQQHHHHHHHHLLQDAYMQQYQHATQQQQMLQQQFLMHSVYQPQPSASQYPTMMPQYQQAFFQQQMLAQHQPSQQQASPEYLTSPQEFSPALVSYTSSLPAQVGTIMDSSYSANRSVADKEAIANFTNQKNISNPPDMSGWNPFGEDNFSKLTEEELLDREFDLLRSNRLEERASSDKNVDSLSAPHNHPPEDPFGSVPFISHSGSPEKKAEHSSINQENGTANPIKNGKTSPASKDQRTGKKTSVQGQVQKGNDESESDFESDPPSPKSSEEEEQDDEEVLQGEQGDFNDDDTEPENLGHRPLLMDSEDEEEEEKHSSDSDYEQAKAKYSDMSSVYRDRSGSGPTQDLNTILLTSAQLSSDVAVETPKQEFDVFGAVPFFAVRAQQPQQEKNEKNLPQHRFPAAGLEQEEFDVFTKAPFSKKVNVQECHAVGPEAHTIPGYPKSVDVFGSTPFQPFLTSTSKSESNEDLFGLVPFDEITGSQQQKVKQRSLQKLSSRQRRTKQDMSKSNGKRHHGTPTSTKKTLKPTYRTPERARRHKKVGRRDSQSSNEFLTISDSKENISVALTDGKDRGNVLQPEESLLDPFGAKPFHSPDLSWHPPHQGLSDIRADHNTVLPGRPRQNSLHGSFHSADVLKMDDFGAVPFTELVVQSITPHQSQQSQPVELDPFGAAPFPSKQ
Experiment [8] addresses Activin receptor type-2A (Homo sapiens) (UniProt P27037). Description: Inhibition of wild-type human ACVR2A (V171 to T499 residues) expressed in Escherichia coli BL21 assessed as residual activity at 1000 nM after 30 mins by Kinomescan method relative to control. The procedure, abridged: as §1
For experiment [9], the target named is Serine/threonine-protein kinase TBK1 (Homo sapiens) (UniProt Q9UHD2). Description: Inhibition of wild-type human full length TBK1 (M1 to L729 residues) expressed in HEK293 cells assessed as residual activity at 1000 nM after 30 mins by Kinomescan method relative to control. Type of experiment: cell-based.
Experiment [10] has as its target Vascular endothelial growth factor receptor 3 (Homo sapiens) (UniProt P35916). As to the kind of experiment: Inhibition of wild-type human partial length FLT4 (E821 to E1196 residues) expressed in Escherichia coli BL21 assessed as residual activity at 1000 nM after 30 mins by Kinomescan method relative to control.
The target of experiment [11] is Serine/threonine-protein kinase WNK3 (Homo sapiens) (UniProt Q9BYP7). Description: Inhibition of wild-type human partial length WNK3 (M1 to D434 residues) expressed in HEK293 cells assessed as residual activity at 1000 nM after 30 mins by Kinomescan method relative to control. Type of experiment: cell-based.
Experiment [12] concerns the target Protein-tyrosine kinase 2-beta (Homo sapiens) (UniProt Q14289). Description: Inhibition of wild-type human full length PYK2 (M1 to E967 residues) expressed in Escherichia coli BL21 assessed as residual activity at 1000 nM after 30 mins by Kinomescan method relative to control. The gist of the method:
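Single-concentration screen at 1 µM against a 456-kinase panel (KINOMEscan). Read-out is Percent Control for each kinase. Across the 403 non-mutant kinases, an S(35) selectivity score was derived as the fraction of kinases with Percent Control < 35.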

In experiment [13] the target is Ephrin type-B receptor 6 (Homo sapiens) (UniProt O15197). As to the kind of experiment: Inhibition of wild-type human partial length EPHB6 (Q634 to P948 residues) expressed in HEK293 cells assessed as residual activity at 1000 nM after 30 mins by Kinomescan method relative to control. It is filed as cell-based.
Experiment [14] deals with G protein-coupled receptor kinase 3 (Homo sapiens) (UniProt P35626). Description: Inhibition of wild-type human full length GRK3 (M1 to L688 residues) expressed in HEK293 cells assessed as residual activity at 1000 nM after 30 mins by Kinomescan method relative to control. Type of experiment: cell-based. The gist of the method:
(§3)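 Single-concentration screen at 1 µM across a 456-kinase KINOMEscan panel. The read-out is Percent Control for each kinase.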

Experiment [15] deals with Serine/threonine-protein kinase Chk2 (Homo sapiens) (UniProt O96017). As to the kind of experiment: Inhibition of wild-type human partial length CHEK2 (S253 to E574 residues) expressed in Escherichia coli BL21 assessed as residual activity at 1000 nM after 30 mins by Kinomescan method relative to control.
Chain of Serine/threonine-protein kinase Chk2 (Homo sapiens) (O96017 whole entry, the tested form may be a part): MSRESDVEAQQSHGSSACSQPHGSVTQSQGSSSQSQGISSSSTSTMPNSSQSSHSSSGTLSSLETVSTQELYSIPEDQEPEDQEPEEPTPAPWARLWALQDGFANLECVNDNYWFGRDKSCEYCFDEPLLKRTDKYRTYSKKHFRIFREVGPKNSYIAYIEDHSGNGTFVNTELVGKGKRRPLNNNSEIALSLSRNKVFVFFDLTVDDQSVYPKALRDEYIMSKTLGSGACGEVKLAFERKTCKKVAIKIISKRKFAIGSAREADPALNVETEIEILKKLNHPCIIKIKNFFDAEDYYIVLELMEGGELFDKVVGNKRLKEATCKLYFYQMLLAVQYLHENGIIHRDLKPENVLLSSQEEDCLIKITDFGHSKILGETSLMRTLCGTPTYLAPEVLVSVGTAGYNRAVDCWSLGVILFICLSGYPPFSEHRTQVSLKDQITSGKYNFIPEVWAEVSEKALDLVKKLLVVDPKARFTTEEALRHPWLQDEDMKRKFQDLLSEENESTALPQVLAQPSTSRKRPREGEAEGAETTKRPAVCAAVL
For experiment [16], the target named is Mitogen-activated protein kinase kinase kinase 1 (Homo sapiens) (UniProt Q13233). As to the kind of experiment: Inhibition of wild-type human partial length MAP3K1 (L1202 to W1512 residues) expressed in HEK293 cells assessed as residual activity at 1000 nM after 30 mins by Kinomescan method relative to control. It is filed as cell-based.
For experiment [17], the system named is Epidermal growth factor receptor (Homo sapiens), P00533 [G719S]. As to the kind of experiment: Inhibition of human partial length EGFR G719S mutant (R669 to V1011 residues) expressed in Escherichia coli BL21 assessed as residual activity at 1000 nM after 30 mins by Kinomescan method relative to control. The procedure, abridged: as §2
Experiment [18] has as its target 3-phosphoinositide-dependent protein kinase 1 (Homo sapiens) (UniProt O15530). Description: Inhibition of wild-type human full length PDPK1 (M1 to Q556 residues) expressed in Escherichia coli BL21 assessed as residual activity at 1000 nM after 30 mins by Kinomescan method relative to control. The gist of the method: as §3
Experiment [19] concerns the target Serine/threonine-protein kinase D3 (Homo sapiens) (UniProt O94806). Description: Inhibition of wild-type human partial length PRKD3 (S543 to E863 residues) expressed in Escherichia coli BL21 assessed as residual activity at 1000 nM after 30 mins by Kinomescan method relative to control.
Experiment [20] has as its target Cyclin-dependent kinase-like 5 (Homo sapiens) (UniProt O76039). As to the kind of experiment: Inhibition of wild-type human partial length CDKL5 (M1 to S337 residues) expressed in HEK293 cells assessed as residual activity at 1000 nM after 30 mins by Kinomescan method relative to control. It is filed as cell-based.
In experiment [21] the target is Vascular endothelial growth factor receptor 1 (Homo sapiens) (UniProt P17948). Description: Inhibition of wild-type human partial length FLT1 (R781 to F1239 residues) expressed in Escherichia coli BL21 assessed as residual activity at 1000 nM after 30 mins by Kinomescan method relative to control.

Chain of Citron Rho-interacting kinase (Homo sapiens) (O14578 whole entry, the tested form may be a part): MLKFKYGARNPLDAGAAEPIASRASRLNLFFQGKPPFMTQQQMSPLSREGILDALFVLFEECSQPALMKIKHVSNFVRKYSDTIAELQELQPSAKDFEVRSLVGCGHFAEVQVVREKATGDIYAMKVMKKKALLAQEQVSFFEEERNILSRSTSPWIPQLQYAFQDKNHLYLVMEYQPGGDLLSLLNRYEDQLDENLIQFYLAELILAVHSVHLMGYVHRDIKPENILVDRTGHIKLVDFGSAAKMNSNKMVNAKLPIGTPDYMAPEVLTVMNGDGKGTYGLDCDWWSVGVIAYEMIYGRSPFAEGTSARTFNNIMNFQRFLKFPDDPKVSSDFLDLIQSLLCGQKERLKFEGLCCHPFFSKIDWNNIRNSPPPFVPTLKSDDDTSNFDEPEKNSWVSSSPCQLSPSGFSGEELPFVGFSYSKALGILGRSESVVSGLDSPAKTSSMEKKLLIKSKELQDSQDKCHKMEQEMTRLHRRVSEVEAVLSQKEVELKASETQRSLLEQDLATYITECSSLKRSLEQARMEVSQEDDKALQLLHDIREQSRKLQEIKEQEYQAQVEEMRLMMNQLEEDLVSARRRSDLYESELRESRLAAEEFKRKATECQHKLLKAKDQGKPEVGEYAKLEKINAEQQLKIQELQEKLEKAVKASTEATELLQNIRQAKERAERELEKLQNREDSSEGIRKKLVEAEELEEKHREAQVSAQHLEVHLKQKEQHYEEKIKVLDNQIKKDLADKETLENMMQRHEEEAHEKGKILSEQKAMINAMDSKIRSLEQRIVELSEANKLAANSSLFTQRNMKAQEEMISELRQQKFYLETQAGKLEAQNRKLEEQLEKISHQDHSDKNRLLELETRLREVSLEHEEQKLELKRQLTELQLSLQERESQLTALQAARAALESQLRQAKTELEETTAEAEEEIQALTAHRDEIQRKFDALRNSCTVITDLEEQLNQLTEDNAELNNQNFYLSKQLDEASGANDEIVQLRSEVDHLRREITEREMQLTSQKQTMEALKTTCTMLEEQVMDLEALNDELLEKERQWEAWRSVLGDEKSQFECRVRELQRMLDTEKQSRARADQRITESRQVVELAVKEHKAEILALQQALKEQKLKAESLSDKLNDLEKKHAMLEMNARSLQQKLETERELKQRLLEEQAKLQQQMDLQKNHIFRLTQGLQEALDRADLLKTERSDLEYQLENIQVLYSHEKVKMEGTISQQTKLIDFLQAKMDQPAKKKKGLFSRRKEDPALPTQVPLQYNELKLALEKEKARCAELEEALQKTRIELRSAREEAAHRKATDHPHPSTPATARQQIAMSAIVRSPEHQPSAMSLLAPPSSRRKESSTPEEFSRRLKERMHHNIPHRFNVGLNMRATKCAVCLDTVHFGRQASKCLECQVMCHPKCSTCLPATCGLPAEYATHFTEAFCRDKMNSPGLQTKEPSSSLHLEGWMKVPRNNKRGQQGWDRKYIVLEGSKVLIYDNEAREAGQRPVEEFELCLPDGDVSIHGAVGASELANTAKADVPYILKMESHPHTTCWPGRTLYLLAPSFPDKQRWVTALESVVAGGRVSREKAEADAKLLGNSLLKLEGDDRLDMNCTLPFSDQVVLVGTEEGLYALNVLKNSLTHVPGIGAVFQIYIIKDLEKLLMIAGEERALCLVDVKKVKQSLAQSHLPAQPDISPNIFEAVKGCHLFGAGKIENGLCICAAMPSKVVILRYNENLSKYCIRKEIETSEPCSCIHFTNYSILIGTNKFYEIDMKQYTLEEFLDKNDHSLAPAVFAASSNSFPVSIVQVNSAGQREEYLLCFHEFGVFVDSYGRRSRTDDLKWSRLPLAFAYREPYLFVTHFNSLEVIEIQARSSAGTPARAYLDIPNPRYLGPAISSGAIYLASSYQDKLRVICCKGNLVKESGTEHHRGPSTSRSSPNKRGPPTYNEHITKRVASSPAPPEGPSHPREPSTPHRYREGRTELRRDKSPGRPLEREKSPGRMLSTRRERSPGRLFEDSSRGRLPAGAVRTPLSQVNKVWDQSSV
Chain of Casein kinase II subunit alpha (Homo sapiens) (P68400 whole entry, looked up, the tested form may be a part): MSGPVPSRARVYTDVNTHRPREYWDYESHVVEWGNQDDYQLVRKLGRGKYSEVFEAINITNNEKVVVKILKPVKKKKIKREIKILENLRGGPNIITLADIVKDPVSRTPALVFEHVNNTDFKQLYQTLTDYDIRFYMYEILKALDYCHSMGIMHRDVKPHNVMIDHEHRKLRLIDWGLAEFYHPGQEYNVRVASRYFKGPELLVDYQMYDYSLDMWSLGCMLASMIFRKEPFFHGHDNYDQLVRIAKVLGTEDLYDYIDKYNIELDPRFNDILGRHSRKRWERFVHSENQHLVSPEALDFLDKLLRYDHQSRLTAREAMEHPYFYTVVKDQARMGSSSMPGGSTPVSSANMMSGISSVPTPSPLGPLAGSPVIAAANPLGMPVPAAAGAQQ

On to `COc1cc(OC)c(Cl)c(N2Cc3cnc(Nc4ccc(F)cc4)nc3N(C3CCN(C(=O)/C=C/CN(C)C)CC3)C2=O)c1Cl`, for which the Activity amounted to 100% in experiment [1]; 100% in [2]; 99% in experiment [3]; 99% in [4]; 100% in experiment [5]; 48% in [6]. Moreover, the Activity in experiment [7] came out at 100%; in experiment [8], 99%; in experiment [9] it was 92%; in experiment [10], 2.7%; in [11] it was 86%; in experiment [12], 91%. The Activity in experiment [13] was 67%; in [14], 100%; in experiment [15], 100%; in experiment [16] it was 100%; in experiment [17] it was 87%; in experiment [18], 67%. Further, the Activity in experiment [19] is 100%; in [20] it was 100%; in experiment [21] it was 5.6%.
